From ChEMBL document CHEMBL5335784, “Discovery of a novel 1,3,4-oxadiazol-2-one-based NLRP3 inhibitor as a pharmacological agent to mitigate cardiac and metabolic complications in an experimental model of diet-induced metaflammation” (Eur J Med Chem, 2023) come the findings set out here.

The structures appear in SMILES notation. Activity calls are given as the source filed them. No cut-off for these calls is given here.

In data set [1] the test system is Rattus norvegicus. As to the kind of experiment: Antiinflammatory activity against high fat diet fed-induced metaflammation Wistar rat model assessed as reduction in HFD-induced metabolic alterations by measuring reduction in triglyceride level in plasma at 20 mg/kg/day, ip administered for 4 weeks. It is filed as functional, organism-based. In a few lines:
(§1)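 Rats fed HFD or SD for 12 weeks, dosed 20 mg/kg/day i.p. in saline/2% DMSO/5% Cremophor-EL during the final 28 days. Serum obtained after sacrifice by centrifuging blood at 2000 x g, 10 min, 4 °C. Glucose read by glucometer; total, HDL and LDL cholesterol and triglycerides measured with commercial kits. n=6–7 per group.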

Data set [2] has as its system Rattus norvegicus. As to the kind of experiment: Cardioprotective activity against high fat diet fed-induced metaflammation Wistar rat model assessed as reduction in myocardial damage by measuring reduction in plasma BNP level at 20 mg/kg/day, ip administered for 4 weeks by ELISA. It is filed as functional, organism-based. A digest of the protocol: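 Male Wistar rats on HFD or SD for 12 weeks received 20 mg/kg/day i.p. (saline, 2% DMSO, 5% Cremophor-EL) or vehicle for the last 28 days. Circulating IL-1β, TNF-α, BNP and Gal-3 quantified by ELISA in blood collected after sacrifice. n=6–7 per group.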

In data set [3] the test system is Rattus norvegicus. Nature of the data set: Cardioprotective activity against myocardial ischemia/reperfusion injury-induced contractile impairment and high fat diet fed obese Wistar rat model assessed as left ventricular end diastolic pressure at 20 mg/kg/day, ip administered for 4 weeks followed by excised heart exposed to global ischemia for 30 mins and reperfusion for 120 mins and measured at the end of reperfusion (reference value: 27 +/-1 mmHg). It is filed as functional.

The subject of data set [4] is Rattus norvegicus. Nature of the data set: Cardioprotective activity against ischemia/reperfusion-induced myocardial injury and standard diet fed Wistar rat model assessed as infarct size at 20 mg/kg/day, ip administered for 4 weeks followed by excised heart exposed to global ischemia for 30 mins and reperfusion for 120 mins and measured at the end of reperfusion by nitroblue tetrazolium staining based analysis (Rvb ~ 62+/-2%). Type of data set: functional. As to conditions: 672 h. In a few lines:
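Hearts from HFD or SD rats (20 mg/kg/day i.p., last 28 days) Langendorff-perfused (KH buffer, 37 °C, 12 ml/min). After 40 min stabilization they underwent 30 min global ischemia and 120 min reperfusion. The LV was stained; unstained necrotic and stained viable tissue separated and weighed. Infarct size expressed as % of LV mass. n=6–7.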

Data set [5] is described as follows: Drug metabolism in PBS assessed as half time for compound hydrolysis to 2-(5-(2-Chlorobenzyl)-2-oxo-1,3,4-oxadiazol-3(2H)-yl)acetic acid at 100 uM at pH 7.4 by RP-HPLC analysis. It is filed as ADME. In a few lines: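 Compound added from 10 mM DMSO stock to 50 mM PBS, pH 7.4, 37 °C. Sampled over 48 h and quantified by RP-HPLC (phenyl column, 226/254 nm) against external standards of ester and acid.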

The test system of data set [6] is Rattus norvegicus. Nature of the data set: Inhibition of ischemia/reperfusion-induced NLRP3 inflammasome activation in ischemia/reperfusion-induced myocardial injury and standard diet fed Wistar rat model assessed as decrease in NLRP3 protein expression at 20 mg/kg/day, ip administered for 4 weeks followed by excised heart exposed to global ischemia for 30 mins and reperfusion for 120 mins by immunoblot analysis. It is filed as functional, organism-based. In a few lines:
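Left ventricles from Langendorff hearts (30 min global ischemia/120 min reperfusion) of HFD or SD rats dosed 20 mg/kg/day i.p. for the final 28 days. Tissue homogenized in RIPA buffer with protease/phosphatase inhibitors. 50 μg protein run on 8% SDS-PAGE and immunoblotted for NLRP3 (1:500), normalized to β-actin by densitometry; n=4 per group.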

Data set [7] in a line: Effect on glyco-metabolic profile in standard diet fed Wistar rat assessed as effect on LDL cholesterol level in plasma at 20 mg/kg/day, ip administered for 4 weeks. Type of data set: toxicity, organism-based. The following applies: in vivo, 672 h. A digest of the protocol:
as §1

Data set [8] concerns Rattus norvegicus. As to the kind of experiment: Antiinflammatory activity against high fat diet fed-induced metaflammation Wistar rat model assessed as reduction in HFD-induced metabolic alterations by measuring reduction in total cholesterol level in plasma at 20 mg/kg/day, ip administered for 4 weeks. It is filed as functional, organism-based. A digest of the protocol: as §1

Data set [9] in a line: Stability of the compound in saline solution containing 2% DMSO and 5% Cremophor-EL measured at 4 degC for more than 7 days by RP-HPLC analysis. The following applies: buffer, 168 h; time 7 day. It is filed as physicochemical. A digest of the protocol:
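A 2 mg/mL solution in saline with 2% DMSO and 5% Cremophor-EL was kept at 4 °C or 25 °C for 7 days and analysed daily by RP-HPLC at 226/254 nm.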

Data set [10] has as its target NACHT, LRR and PYD domains-containing protein 3 (Homo sapiens, UniProt Q96P20). As to the kind of experiment: Inhibition of NLRP3 inflammasome activation in PMA-differentiated human THP-1 cells assessed as inhibition of LPS/ATP-induced IL-1 beta release pretreated for 4 hrs with LPS followed by incubation with compound for 1 hr and later treated with ATP for 1.5 hrs by ELISA. Type of data set: cell-based.

NACHT, LRR and PYD domains-containing protein 3, sequence (Q96P20 whole entry, the tested form may be a part): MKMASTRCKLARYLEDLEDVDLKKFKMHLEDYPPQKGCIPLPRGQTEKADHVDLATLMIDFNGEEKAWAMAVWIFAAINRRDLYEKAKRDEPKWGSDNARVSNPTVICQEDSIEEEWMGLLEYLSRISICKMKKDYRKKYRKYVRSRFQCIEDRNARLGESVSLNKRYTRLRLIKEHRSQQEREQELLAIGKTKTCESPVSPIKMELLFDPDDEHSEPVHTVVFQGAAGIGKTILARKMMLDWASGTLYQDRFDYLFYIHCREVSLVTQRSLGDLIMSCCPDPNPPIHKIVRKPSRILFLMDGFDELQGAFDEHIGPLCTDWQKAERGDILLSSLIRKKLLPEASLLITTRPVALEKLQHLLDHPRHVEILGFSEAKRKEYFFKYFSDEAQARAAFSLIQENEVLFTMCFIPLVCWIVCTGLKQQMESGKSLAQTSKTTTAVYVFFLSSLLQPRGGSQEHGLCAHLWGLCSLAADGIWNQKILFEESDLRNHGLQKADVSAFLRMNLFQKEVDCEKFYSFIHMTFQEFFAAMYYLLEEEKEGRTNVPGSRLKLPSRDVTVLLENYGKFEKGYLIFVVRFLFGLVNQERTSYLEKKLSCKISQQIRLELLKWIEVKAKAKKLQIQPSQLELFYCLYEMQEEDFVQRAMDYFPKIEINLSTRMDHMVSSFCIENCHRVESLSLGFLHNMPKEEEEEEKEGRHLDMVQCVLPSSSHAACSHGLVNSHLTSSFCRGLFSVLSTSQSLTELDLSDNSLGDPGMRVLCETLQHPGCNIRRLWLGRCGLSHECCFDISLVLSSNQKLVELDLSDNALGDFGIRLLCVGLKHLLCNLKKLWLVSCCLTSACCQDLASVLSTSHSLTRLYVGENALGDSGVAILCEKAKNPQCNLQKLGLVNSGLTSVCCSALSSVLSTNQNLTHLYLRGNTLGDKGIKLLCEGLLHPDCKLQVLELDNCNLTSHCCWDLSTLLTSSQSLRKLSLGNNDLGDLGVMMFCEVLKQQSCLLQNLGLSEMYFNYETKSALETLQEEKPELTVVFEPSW

For `CCOC(=O)Cn1nc(Cc2ccccc2Cl)oc1=O`, the outcome with Rattus norvegicus [1], in the data set with Rattus norvegicus [2] and in the data set with Rattus norvegicus [8] was Active. Further, the Activity in the data set on Rattus norvegicus [3] is listed as 18 mmHg; in data set [7] it was “Non-Toxic”. In the data set with Rattus norvegicus [4], the infarct size in vivo at 20 mg/kg/day is around 53%. The half-life at 100 µM in data set [5] is above 48 h. Also, the inhibition result in the data set with Rattus norvegicus [6] is “Active”. Also, in data set [9], the Stability result is recorded as “Stable”. Moreover, the half-maximal inhibitory concentration (IC50) in data set [10] turned out to be 16.6 µM.
